From ChEMBL document CHEMBL4152228, “Structural-based design, synthesis, and antitumor activity of novel alloxazine analogues with potential selective kinase inhibition” (Eur J Med Chem, 2018)
Each block holds one compound with its values, some of them ahead of it.

Assays:
HCT-116 = test: Antiproliferative activity against human HCT116 cells after 72 hrs by MTT assay; assay type: functional, cell-based; settings: HCT-116, 72 h
In short: (§1)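 MTT viability assay. Cells grown in RPMI-1640 with 10% heat-inactivated FBS, L-glutamine and 1% penicillin/streptomycin, used within 20 passages. Seeded at 5×10^3 cells/well, left overnight at 37 °C, then exposed to final concentrations of 0.005–50 µM (0.1% DMSO) for up to 72 h. MTT added for 3 h, formazan dissolved in DMSO, absorbance read at 550 nm. IC50 derived relative to untreated controls.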

[1] = Antiproliferative activity against human WM793B cells after 72 hrs by MTT assay; assay type: functional, cell-based; in short: as §1
K562 = test: Antiproliferative activity against human K562 cells after 72 hrs by MTT assay; assay type: functional, cell-based; settings: K562, 72 h
A2780 = test: Antiproliferative activity against human A2780 cells after 72 hrs by MTT assay; assay type: functional, cell-based; settings: A2780, 72 h; in short: as §1
MCF7 [2] = test: Antiproliferative activity against human MCF7 cells after 72 hrs by MTT assay; assay type: functional, cell-based; settings: MCF7, 72 h; in short: as §1
[3] = target: Cyclin-dependent kinase 16 (Homo sapiens) (UniProt Q00536); test: Inhibition of CDK16 (unknown origin) at 10 uM by [33P]-ATP radiometric assay
Sequence of Cyclin-dependent kinase 16 (Homo sapiens) (Q00536 whole entry): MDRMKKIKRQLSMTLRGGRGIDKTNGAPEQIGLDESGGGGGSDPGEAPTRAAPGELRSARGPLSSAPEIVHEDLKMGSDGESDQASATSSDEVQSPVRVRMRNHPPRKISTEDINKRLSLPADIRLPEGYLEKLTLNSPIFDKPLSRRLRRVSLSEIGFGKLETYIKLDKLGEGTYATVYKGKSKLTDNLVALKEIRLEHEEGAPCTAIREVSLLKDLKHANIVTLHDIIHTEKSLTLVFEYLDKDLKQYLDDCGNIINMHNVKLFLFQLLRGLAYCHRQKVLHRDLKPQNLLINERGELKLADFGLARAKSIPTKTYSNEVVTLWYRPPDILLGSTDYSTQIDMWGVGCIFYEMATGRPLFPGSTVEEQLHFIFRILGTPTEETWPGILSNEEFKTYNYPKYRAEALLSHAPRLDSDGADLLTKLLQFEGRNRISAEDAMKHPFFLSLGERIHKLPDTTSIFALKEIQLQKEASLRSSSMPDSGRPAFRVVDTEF
In short: (§2)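 Radiometric kinase profiling: purified recombinant kinase (~10–50 nM final) with substrate, assay buffer and compound at 10 µM (control 10% DMSO). Started with 33P-ATP (50 µM stock, 0.8 µCi), run 30 min at ambient temperature, then spotted onto P81 phosphocellulose and washed in 1% phosphoric acid. Scintillation counted, no-substrate blank subtracted, single measurement, result given as % change versus control.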

[4] = target: Epidermal growth factor receptor (Homo sapiens) (UniProt P00533); test: Inhibition of EGFR (unknown origin) at 10 uM by [33P]-ATP radiometric assay; in short: as §2
[5] = target: Vascular endothelial growth factor receptor 1 (Homo sapiens) (UniProt P17948); test: Inhibition of FLT1 (unknown origin) at 10 uM by [33P]-ATP radiometric assay; in short: as §2
[6] = target: Focal adhesion kinase 1 (Homo sapiens) (UniProt Q05397); test: Inhibition of FAK (unknown origin) at 10 uM by [33P]-ATP radiometric assay; in short: as §2
[7] = target: Hepatocyte growth factor receptor (Homo sapiens) (UniProt P08581); test: Inhibition of MET (unknown origin) at 10 uM by [33P]-ATP radiometric assay; in short: as §2
[8] = target: Fibroblast growth factor receptor 1 (Homo sapiens) (UniProt P11362); test: Inhibition of FGFR1 (unknown origin) at 10 uM by [33P]-ATP radiometric assay; in short: as §2
MCF7 [9] = test: Induction of apoptosis in human MCF7 cells assessed as viable cells at 5 uM after 72 hrs by annexin V-FITC/propidium iodide staining-based flow cytometric method (reference value: 76%); assay type: functional; settings: MCF7, 72 h, read-out: Activity
MCF7 [10] = test: Induction of apoptosis in human MCF7 cells assessed as late apoptotic cells at 10 uM after 72 hrs by annexin V-FITC/propidium iodide staining-based flow cytometric method (reference value: 2.6%); assay type: functional
MCF7 [11] = test: Induction of apoptosis in human MCF7 cells assessed as late apoptotic cells at 5 uM after 72 hrs by annexin V-FITC/propidium iodide staining-based flow cytometric method (reference value: 2.6%); assay type: functional
[12] = target: Receptor tyrosine-protein kinase erbB-2 (Homo sapiens) (UniProt P04626); test: Inhibition of HER2 (unknown origin) at 10 uM by [33P]-ATP radiometric assay; in short: as §2
Sequence of Receptor tyrosine-protein kinase erbB-2 (Homo sapiens) (P04626 whole entry): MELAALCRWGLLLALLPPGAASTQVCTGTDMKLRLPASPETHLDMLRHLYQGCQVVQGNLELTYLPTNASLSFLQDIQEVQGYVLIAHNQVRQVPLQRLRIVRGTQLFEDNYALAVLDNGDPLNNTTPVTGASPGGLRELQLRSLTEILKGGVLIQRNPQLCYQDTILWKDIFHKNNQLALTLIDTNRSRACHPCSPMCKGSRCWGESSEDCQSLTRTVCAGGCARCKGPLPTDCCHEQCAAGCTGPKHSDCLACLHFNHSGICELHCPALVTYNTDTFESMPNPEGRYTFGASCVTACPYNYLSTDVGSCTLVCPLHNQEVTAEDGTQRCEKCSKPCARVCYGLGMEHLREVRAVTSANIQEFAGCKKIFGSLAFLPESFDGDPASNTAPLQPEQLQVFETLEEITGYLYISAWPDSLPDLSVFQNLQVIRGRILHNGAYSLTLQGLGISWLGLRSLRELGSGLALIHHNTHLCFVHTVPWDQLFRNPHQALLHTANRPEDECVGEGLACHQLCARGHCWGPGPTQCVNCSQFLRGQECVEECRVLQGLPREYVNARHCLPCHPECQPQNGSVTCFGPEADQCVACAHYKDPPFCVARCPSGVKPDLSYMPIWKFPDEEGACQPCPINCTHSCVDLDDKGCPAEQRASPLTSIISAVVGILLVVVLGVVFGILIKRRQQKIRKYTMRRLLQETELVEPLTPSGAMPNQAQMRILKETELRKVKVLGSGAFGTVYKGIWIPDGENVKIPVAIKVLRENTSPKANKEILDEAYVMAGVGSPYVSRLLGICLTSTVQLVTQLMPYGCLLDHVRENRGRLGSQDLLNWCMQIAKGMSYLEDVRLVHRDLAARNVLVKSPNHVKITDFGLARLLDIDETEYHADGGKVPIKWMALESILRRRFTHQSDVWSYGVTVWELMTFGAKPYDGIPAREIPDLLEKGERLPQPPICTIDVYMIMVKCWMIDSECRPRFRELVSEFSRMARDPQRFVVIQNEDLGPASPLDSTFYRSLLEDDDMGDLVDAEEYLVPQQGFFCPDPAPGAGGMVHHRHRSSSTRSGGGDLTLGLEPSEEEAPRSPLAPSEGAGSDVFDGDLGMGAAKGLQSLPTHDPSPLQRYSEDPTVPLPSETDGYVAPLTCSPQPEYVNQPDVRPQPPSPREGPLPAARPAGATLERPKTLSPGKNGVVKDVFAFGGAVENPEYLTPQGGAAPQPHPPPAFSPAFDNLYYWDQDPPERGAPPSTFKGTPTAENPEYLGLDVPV

[13] = target: Protein kinase C beta type (Homo sapiens) (UniProt P05771); test: Inhibition of PCK-beta2 (unknown origin) at 10 uM by [33P]-ATP radiometric assay; in short: as §2
Sequence of Protein kinase C beta type (Homo sapiens) (P05771 2-671 limits assumed): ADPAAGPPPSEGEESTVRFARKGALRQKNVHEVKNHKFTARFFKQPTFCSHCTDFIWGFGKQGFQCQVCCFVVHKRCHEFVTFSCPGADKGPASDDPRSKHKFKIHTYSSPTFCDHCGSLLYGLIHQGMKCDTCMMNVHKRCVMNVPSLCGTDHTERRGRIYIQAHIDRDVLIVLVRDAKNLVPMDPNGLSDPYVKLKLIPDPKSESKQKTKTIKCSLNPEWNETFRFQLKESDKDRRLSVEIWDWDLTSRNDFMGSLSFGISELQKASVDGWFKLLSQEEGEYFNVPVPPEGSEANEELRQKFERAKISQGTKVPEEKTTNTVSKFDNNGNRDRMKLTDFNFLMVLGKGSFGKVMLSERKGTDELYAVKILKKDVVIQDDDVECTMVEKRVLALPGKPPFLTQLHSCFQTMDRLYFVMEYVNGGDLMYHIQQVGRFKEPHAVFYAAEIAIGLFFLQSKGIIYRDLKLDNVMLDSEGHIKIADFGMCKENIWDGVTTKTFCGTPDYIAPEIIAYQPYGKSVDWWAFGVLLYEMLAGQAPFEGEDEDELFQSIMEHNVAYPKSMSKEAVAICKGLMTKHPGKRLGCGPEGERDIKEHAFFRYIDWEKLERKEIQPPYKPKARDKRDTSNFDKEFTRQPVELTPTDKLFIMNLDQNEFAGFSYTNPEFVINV

[14] = target: Casein kinase I isoform alpha (Homo sapiens) (UniProt P48729); test: Inhibition of CK1alpha1 (unknown origin) at 10 uM by [33P]-ATP radiometric assay; in short: as §2
[15] = target: Mitogen-activated protein kinase 8 (Homo sapiens) (UniProt P45983); test: Inhibition of JNK1 (unknown origin) at 10 uM by [33P]-ATP radiometric assay; in short: as §2
Sequence of Mitogen-activated protein kinase 8 (Homo sapiens) (P45983 whole entry): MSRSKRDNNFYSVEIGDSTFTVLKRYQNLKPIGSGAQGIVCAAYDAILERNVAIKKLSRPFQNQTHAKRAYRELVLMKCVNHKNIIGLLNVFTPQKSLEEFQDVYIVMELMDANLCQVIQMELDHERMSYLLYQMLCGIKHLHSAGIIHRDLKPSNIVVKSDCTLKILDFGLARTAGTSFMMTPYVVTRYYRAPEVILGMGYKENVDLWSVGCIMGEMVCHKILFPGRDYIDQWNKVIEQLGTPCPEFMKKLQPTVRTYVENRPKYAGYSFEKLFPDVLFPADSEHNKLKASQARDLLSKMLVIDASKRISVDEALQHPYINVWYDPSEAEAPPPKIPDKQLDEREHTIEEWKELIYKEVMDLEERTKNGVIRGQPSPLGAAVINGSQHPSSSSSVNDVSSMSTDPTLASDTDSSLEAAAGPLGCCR

MCF7 [16] = test: Induction of apoptosis in human MCF7 cells assessed as viable cells at 10 uM after 72 hrs by annexin V-FITC/propidium iodide staining-based flow cytometric method (reference value: 76%); assay type: functional; settings: MCF7, 72 h, read-out: Activity
MCF7 [17] = test: Induction of apoptosis in human MCF7 cells assessed as early apoptotic cells at 5 uM after 72 hrs by annexin V-FITC/propidium iodide staining-based flow cytometric method (reference value: 9%); assay type: functional
MCF7 [18] = test: Induction of apoptosis in human MCF7 cells assessed as early apoptotic cells at 1 uM after 72 hrs by annexin V-FITC/propidium iodide staining-based flow cytometric method (reference value: 9%); assay type: functional
MCF7 [19] = test: Induction of apoptosis in human MCF7 cells assessed as necrotic cells at 5 uM after 72 hrs by annexin V-FITC/propidium iodide staining-based flow cytometric method (reference value: 12.6%); assay type: functional
MCF7 [20] = test: Induction of apoptosis in human MCF7 cells assessed as early apoptotic cells at 10 uM after 72 hrs by annexin V-FITC/propidium iodide staining-based flow cytometric method (reference value: 9%); assay type: functional
MCF7 [21] = test: Induction of apoptosis in human MCF7 cells assessed as necrotic cells at 10 uM after 72 hrs by annexin V-FITC/propidium iodide staining-based flow cytometric method (reference value: 12.6%); assay type: functional
[22] = target: Calcium/calmodulin-dependent protein kinase type 1 (Homo sapiens) (UniProt Q14012); test: Inhibition of CAMK1 (unknown origin) at 10 uM by [33P]-ATP radiometric assay; in short: as §2
Sequence of Calcium/calmodulin-dependent protein kinase type 1 (Homo sapiens) (Q14012 whole entry, looked up): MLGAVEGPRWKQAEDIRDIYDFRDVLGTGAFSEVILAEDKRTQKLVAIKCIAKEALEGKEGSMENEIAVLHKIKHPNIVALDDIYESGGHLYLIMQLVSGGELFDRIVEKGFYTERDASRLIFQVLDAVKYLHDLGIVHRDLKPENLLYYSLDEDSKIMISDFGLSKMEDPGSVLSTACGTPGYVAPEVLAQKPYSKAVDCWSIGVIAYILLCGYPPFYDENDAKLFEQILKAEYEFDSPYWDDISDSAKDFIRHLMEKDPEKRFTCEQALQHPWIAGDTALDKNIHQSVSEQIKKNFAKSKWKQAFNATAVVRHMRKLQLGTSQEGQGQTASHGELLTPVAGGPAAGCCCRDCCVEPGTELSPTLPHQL

MCF7 [23] = test: Induction of apoptosis in human MCF7 cells assessed as late apoptotic cells at 1 uM after 72 hrs by annexin V-FITC/propidium iodide staining-based flow cytometric method (reference value: 2.6%); assay type: functional
[24] = target: Calcium/calmodulin-dependent protein kinase type II subunit alpha (Homo sapiens) (UniProt Q9UQM7); test: Inhibition of CAMK2-alpha (unknown origin) at 10 uM by [33P]-ATP radiometric assay; in short: as §2
Sequence of Calcium/calmodulin-dependent protein kinase type II subunit alpha (Homo sapiens) (Q9UQM7 whole entry): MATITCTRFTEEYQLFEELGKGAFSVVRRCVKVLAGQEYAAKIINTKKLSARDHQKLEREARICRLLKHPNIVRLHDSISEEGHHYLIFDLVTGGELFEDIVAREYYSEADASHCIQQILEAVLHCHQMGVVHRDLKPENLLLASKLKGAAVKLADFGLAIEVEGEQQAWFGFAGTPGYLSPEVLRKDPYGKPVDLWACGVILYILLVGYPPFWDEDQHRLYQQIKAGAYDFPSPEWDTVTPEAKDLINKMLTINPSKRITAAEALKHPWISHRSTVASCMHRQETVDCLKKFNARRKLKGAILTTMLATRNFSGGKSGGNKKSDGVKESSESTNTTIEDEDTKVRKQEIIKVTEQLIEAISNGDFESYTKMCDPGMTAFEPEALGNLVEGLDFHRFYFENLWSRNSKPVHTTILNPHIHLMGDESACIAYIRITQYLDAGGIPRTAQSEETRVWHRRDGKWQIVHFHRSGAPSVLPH

[25] = target: Mast/stem cell growth factor receptor Kit (Homo sapiens) (UniProt P10721); test: Inhibition of c-KIT (unknown origin) at 10 uM by [33P]-ATP radiometric assay
Sequence of Mast/stem cell growth factor receptor Kit (Homo sapiens) (P10721 whole entry): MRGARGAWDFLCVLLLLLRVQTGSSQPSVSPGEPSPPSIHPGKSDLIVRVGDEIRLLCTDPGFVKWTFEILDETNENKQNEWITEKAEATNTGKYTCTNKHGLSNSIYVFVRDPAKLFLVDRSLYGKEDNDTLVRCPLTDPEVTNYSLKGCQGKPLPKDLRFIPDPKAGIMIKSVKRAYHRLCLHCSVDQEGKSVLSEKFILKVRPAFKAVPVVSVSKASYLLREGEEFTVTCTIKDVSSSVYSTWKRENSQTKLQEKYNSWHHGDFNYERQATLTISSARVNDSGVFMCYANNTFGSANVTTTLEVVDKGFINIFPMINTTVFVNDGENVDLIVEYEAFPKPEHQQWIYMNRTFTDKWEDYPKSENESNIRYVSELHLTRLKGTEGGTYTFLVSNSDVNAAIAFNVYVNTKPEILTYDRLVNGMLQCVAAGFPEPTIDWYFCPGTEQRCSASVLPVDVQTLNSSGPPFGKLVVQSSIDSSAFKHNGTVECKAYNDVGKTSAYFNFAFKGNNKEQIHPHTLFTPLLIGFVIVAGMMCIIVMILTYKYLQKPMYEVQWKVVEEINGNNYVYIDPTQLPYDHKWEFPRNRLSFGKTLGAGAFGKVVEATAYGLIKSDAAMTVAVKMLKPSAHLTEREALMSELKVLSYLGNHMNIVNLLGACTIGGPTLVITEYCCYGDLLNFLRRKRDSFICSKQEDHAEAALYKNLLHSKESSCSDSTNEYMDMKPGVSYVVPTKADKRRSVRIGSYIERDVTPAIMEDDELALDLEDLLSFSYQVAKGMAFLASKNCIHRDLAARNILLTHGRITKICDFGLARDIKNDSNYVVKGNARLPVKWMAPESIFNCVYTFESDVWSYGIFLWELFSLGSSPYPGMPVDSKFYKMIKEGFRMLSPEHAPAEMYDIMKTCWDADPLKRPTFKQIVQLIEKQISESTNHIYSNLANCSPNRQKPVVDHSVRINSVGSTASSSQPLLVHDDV
In short: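 Radiometric kinase profiling: purified recombinant kinase (~10–50 nM final) with substrate, assay buffer and compound at 10 µM (control 10% DMSO). Started with 33P-ATP (50 µM stock, 0.8 µCi), run 30 min at ambient temperature, then spotted onto P81 phosphocellulose and washed in 1% phosphoric acid.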

MCF7 [26] = test: Induction of apoptosis in human MCF7 cells assessed as viable cells at 1 uM after 72 hrs by annexin V-FITC/propidium iodide staining-based flow cytometric method (reference value: 76%); assay type: functional; settings: MCF7, 72 h, read-out: Activity
[27] = target: Activin receptor type-2A (Homo sapiens) (UniProt P27037); test: Inhibition of ACVR2A (unknown origin) at 10 uM by [33P]-ATP radiometric assay; in short: as §2
MCF7 [28] = test: Induction of apoptosis in human MCF7 cells assessed as necrotic cells at 1 uM after 72 hrs by annexin V-FITC/propidium iodide staining-based flow cytometric method (reference value: 12.6%); assay type: functional
[29] = target: Mitogen-activated protein kinase 3 (Homo sapiens) (UniProt P27361); test: Inhibition of ERK1 (unknown origin) at 10 uM by [33P]-ATP radiometric assay; in short: as §2
Sequence of Mitogen-activated protein kinase 3 (Homo sapiens) (P27361 whole entry): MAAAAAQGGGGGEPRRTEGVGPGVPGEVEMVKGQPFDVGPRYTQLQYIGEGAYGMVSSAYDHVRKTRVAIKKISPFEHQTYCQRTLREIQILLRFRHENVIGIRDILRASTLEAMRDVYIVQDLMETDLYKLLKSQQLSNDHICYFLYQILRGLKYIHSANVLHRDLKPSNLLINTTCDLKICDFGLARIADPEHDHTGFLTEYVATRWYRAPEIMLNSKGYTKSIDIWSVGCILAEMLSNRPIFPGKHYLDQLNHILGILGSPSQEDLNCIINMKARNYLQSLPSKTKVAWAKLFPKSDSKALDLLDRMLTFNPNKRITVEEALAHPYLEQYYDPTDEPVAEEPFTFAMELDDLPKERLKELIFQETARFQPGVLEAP

Structure (SMILES): COc1ccc2nc3nc(NCc4ccc(CN5CCN(C)CC5)cc4)[nH]c(=O)c3nc2c1
IC50 (HCT-116): 0.05 µM
inhibition [3]: 12%
inhibition [4]: 25%
inhibition [5]: 12%
inhibition [6]: -10%
inhibition [7]: 2%
inhibition [8]: 8%
viability at 5 µM (MCF7 [9]): 72.3%
Activity (MCF7 [10]): 5.4%
Activity (MCF7 [11]): 4.1%
inhibition [12]: -2%
inhibition [13]: -7%
IC50 (K562): > 50 µM
inhibition [14]: -1%
inhibition [15]: -7%
viability at 10 µM (MCF7 [16]): 72.2%
Activity (MCF7 [17]): 5%
Activity (MCF7 [18]): 8.1%
Activity (MCF7 [19]): 18.6%
Activity (MCF7 [20]): 6.2%
Activity (MCF7 [21]): 16.3%
inhibition [22]: 19%
Activity (MCF7 [23]): 3.7%
IC50 (A2780): 0.05 µM
inhibition [24]: 8%
inhibition [25]: -9%
viability at 1 µM (MCF7 [26]): 78.4%
inhibition [27]: -6%
IC50 (MCF7 [2]): 0.04 µM
Activity (MCF7 [28]): 9.7%
inhibition [29]: 7%

Structure (SMILES): CSc1nc2nc3ccc(C)cc3cc2c(=O)[nH]1
IC50 (MCF7 [2]): 1.79 µM

Structure (SMILES): COc1ccc2nc3nc(NC(C)c4ccccc4)[nH]c(=O)c3nc2c1 (stereo not drawn)
IC50 (HCT-116): 5.78 µM
IC50 [1]: > 50 µM
IC50 (K562): > 50 µM
IC50 (A2780): 4.83 µM
IC50 (MCF7 [2]): 5.73 µM

More lines, main results first:

IC50 (HCT-116): 7.23 µM
IC50 (K562): 15.9 µM
IC50 (A2780): 1.52 µM
IC50 (MCF7 [2]): 2.34 µM
Structure (SMILES): Cc1ccc2nc3nc(NCc4ccc(CN5CCCCC5)cc4)[nH]c(=O)c3cc2c1
IC50 [1]: 11 µM

IC50 (HCT-116): 0.72 µM
inhibition [3]: 11%
inhibition [4]: 16%
inhibition [7]: 9%
inhibition [8]: 37%
inhibition [12]: 8%
inhibition [13]: 5%
IC50 (K562): 26.8 µM
inhibition [15]: -5%
inhibition [22]: 14%
IC50 (A2780): 0.54 µM
inhibition [24]: -6%
inhibition [25]: 60%
IC50 (MCF7 [2]): 0.62 µM
inhibition [29]: 6%
Structure (SMILES): CN1CCN(Cc2ccc(CNc3nc4nc5ccc(Cl)cc5cc4c(=O)[nH]3)cc2)CC1
IC50 [1]: > 50 µM

IC50 (HCT-116): 1.53 µM
IC50 (K562): > 50 µM
IC50 (A2780): 2.01 µM
IC50 (MCF7 [2]): 1.49 µM
Structure (SMILES): O=c1[nH]c(NCc2ccc(CN3CCOCC3)cc2)nc2nc3ccccc3nc12
IC50 [1]: > 50 µM

IC50 (HCT-116): 5.22 µM
IC50 (K562): 23.2 µM
IC50 (A2780): 2.89 µM
IC50 (MCF7 [2]): 3.13 µM
Structure (SMILES): COc1ccc2nc3nc(NCc4ccc(CN5CCOCC5)cc4)[nH]c(=O)c3cc2c1
IC50 [1]: 49.1 µM
